Measured values reported in ChEMBL document CHEMBL5338714, “Design, synthesis and biological evaluation of biphenyl-benzamides as potent FtsZ inhibitors” (Eur J Med Chem, 2022).
Converted amounts (≈) assume the structure as drawn. The source made the active and inactive calls. The rule behind the calls is not given here.

Key:
[1] = tested on: Staphylococcus aureus; experiment: Antibacterial activity against Staphylococcus aureus ATCC29213 assessed as bacterial growth inhibition incubated for 18 hrs by CLSI based broth microdilution method; format: functional
Summary of the method: (§1)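 CLSI broth microdilution. Log-phase bacteria in Mueller Hinton broth added to 2-fold serial dilutions spanning 128 to 0.25 or 2 to 0.004 µg/mL. Incubated aerobically for 18 h at 37 °C, then OD600 read. MIC is the lowest concentration giving ≥90% growth inhibition; three independent assays.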

[2] = tested on: Bacillus subtilis; experiment: Antibacterial activity against Bacillus subtilis MG27 assessed as bacterial growth inhibition incubated for 18 hrs by CLSI based broth microdilution method; format: functional; summary of the method: as §1
[3] = tested on: Bacillus subtilis; experiment: Antibacterial activity against Bacillus subtilis 618 assessed as bacterial growth inhibition incubated for 18 hrs by CLSI based broth microdilution method; format: functional; summary of the method: as §1
[4] = tested on: Bacillus subtilis; experiment: Antibacterial activity against Bacillus subtilis BS01 assessed as bacterial growth inhibition incubated for 18 hrs by CLSI based broth microdilution method; format: functional; summary of the method: as §1
[5] = tested on: Staphylococcus aureus; experiment: Antibacterial activity against ampicillin/kanamycin-resistant Staphylococcus aureus 6917 assessed as bacterial growth inhibition incubated for 18 hrs by CLSI based broth microdilution method; format: functional
Summary of the method: (§2)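 Broth microdilution to CLSI guidelines. Log-phase bacteria grown in Mueller Hinton broth, diluted, then exposed to 2-fold serial dilutions of compound (128 to 0.25 µg/mL or 2 to 0.004 µg/mL). Incubated aerobically 18 h at 37 °C. Growth read as OD600. MIC = lowest concentration giving ≥90% growth inhibition. Three independent assays.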

[6] = tested on: Pseudomonas aeruginosa; experiment: Antibacterial activity against Pseudomonas aeruginosa 15690 assessed as bacterial growth inhibition incubated for 18 hrs by CLSI based broth microdilution method; format: functional; summary of the method: as §2
[7] = tested on: Staphylococcus aureus; experiment: Selectivity ratio of MBC for Staphylococcus aureus ATCC25923 to MIC for Staphylococcus aureus ATCC25923; format: functional
Summary of the method: (§3)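 After 24 h of broth microdilution, 5 µL from clear wells plated on LB agar and incubated aerobically for 24 h at 37 °C. MBC is the lowest concentration with no colonies. Ratio is MBC over MIC, with ≤4 taken as bactericidal and >4 as bacteriostatic.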

[8] = tested on: Bacillus subtilis; experiment: Bactericidal activity against Bacillus subtilis ATCC9372 incubated for 24 hrs by broth microdilution method; format: functional
Summary of the method: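 MBC from the broth microdilution plates (MHB, 2-fold dilutions). After 24 h, 5 µL aliquots from clear wells were plated on LB agar and incubated aerobically 24 h at 37 °C, then colonies counted. MBC = lowest concentration with no colonies.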

[9] = tested on: Bacillus subtilis; experiment: Selectivity ratio of MBC for Bacillus subtilis ATCC9372 to MIC for Bacillus subtilis ATCC9372; format: functional; summary of the method: as §3
[10] = tested on: Staphylococcus aureus; experiment: Antibacterial activity against Staphylococcus aureus ATCC25923 assessed as reduction in bacterial count at 4 times MIC measured for 3 hrs by time kill curve assay; format: functional, organism-based
Summary of the method: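 Time-kill: log-phase cultures diluted to about 10^6 CFU/mL in MHB with compound at 1×, 2×, 4× or 8× MIC (vancomycin at 2× MIC), shaken at 37 °C. Samples taken at 3, 6, 12 and 24 h, serially diluted and plated on LB agar. Colonies counted after 24 h at 37 °C; detection limit 10^3 CFU/mL.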

[11] = tested on: Staphylococcus aureus; experiment: Induction of resistance in Staphylococcus aureus ATCC29213 assessed as fold increase in MIC at 0.5 times MIC after 18 passages incubated for 24 hrs by resistance development assay; format: functional
Summary of the method: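 Serial passage of S. aureus ATCC29213. Initial MIC was found by broth microdilution. Bacteria from the 0.5 × MIC tubes (duplicate) were diluted to about 5 × 10^5 CFU/mL and re-exposed to compound for 24 h at 35 °C, then fold increase in MIC was determined. Repeated for 18 passages, with norfloxacin as comparator.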

[12] = Metabolic stability in rat liver microsomes assessed as compound remaining preincubated for 5 mins followed by NADPH addition measured after 30 mins by LC/MS analysis; format: ADME, Microsome; settings: time 35 min, read-out: Stability
Summary of the method: (§4)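 Liver microsomes (final protein 0.75 mg/mL) with compound in 100 mM phosphate buffer pH 7.4, preincubated 5 min at 37 °C. Reaction started with NADPH regeneration system, stopped at 5, 15, 30 and 45 min with acetonitrile containing internal standard. Percent remaining measured by LC/MS, with ketanserin as reference; variation given as RSD of area ratio.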

[13] = Metabolic stability in human liver microsomes assessed as compound remaining preincubated for 5 mins followed by NADPH addition measured after 15 mins by LC/MS analysis; format: ADME, Microsome; settings: time 20 min, read-out: Stability; summary of the method: as §4
[14] = Metabolic stability in human liver microsomes assessed as compound remaining preincubated for 5 mins followed by NADPH addition measured after 30 mins by LC/MS analysis; format: ADME, Microsome; settings: time 35 min, read-out: Stability; summary of the method: as §4
[15] = Metabolic stability in rat liver microsomes assessed as compound remaining preincubated for 5 mins followed by NADPH addition measured after 45 mins by LC/MS analysis; format: ADME, Microsome; settings: time 50 min, read-out: Stability; summary of the method: as §4
[16] = Metabolic stability in mouse liver microsomes assessed as compound remaining preincubated for 5 mins followed by NADPH addition measured after 5 mins by LC/MS analysis; format: ADME, Microsome; settings: time 10 min, read-out: Stability; summary of the method: as §4
[17] = Metabolic stability in rat liver microsomes assessed as half life preincubated for 5 mins followed by NADPH addition measured upto 45 mins by LC/MS analysis; format: ADME, Microsome; settings: time < 50 min
Summary of the method: (§5)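 Liver microsomes at 0.75 mg/mL final protein, with test article and NADPH regeneration system (6 mM) in 100 mM phosphate buffer, pH 7.4. Preincubated 5 min at 37 °C, then started with NADPH. Quenched with acetonitrile containing internal standard at 5, 15, 30 and 45 min, centrifuged, and percent remaining measured by LC/MS. Ketanserin served as reference.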

[18] = Metabolic stability in mouse liver microsomes assessed as half life preincubated for 5 mins followed by NADPH addition measured upto 45 mins by LC/MS analysis; format: ADME, Microsome; settings: time < 50 min; summary of the method: as §5
[19] = Metabolic stability in mouse liver microsomes assessed as intrinsic clearance preincubated for 5 mins followed by NADPH addition measured upto 45 mins by LC/MS analysis; format: ADME, Microsome; settings: time < 50 min, read-out: CLH; summary of the method: as §5
[20] = Tmax in ICR mouse at 1 mg/kg, iv measured for 0.08 to 24 hrs by LC-MS/MS analysis; format: ADME, organism-based; settings: in vivo, time 0.08-24 hrs
Summary of the method: (§6)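 Male ICR mice, single intravenous dose formulated in 5% DMSO, 4% ethanol, 5% Cremophor EL, 86% water. Blood sampled at 5, 15, 30 min, 1, 2, 4, 8 and 24 h; plasma stored at -20 °C. Compound quantified by LC-MS/MS, with parameters from non-compartmental analysis.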

[21] = Clearance in ICR mouse at 1 mg/kg, iv measured for 0.08 to 24 hrs by LC-MS/MS analysis; format: ADME, organism-based; settings: in vivo, time 0.08-24 hrs; summary of the method: as §6
[22] = Tmax in ICR mouse at 5 mg/kg, po measured for 0.25 to 24 hrs by LC-MS/MS analysis; format: ADME, organism-based; settings: in vivo, time 0.25-24 hrs
Summary of the method: (§7)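 Male ICR mice dosed orally with a solution of 5% DMSO, 4% ethanol, 5% Cremophor EL and 86% water. Blood collected at 15, 30 min, 1, 2, 4, 6, 8 and 24 h; plasma stored at -20 °C. Plasma levels measured by LC-MS/MS; parameters by non-compartmental analysis, with bioavailability relative to the 1 mg/kg iv dose.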

[23] = AUC (0 to t) in ICR mouse at 5 mg/kg, po measured for 0.25 to 24 hrs by LC-MS/MS analysis; format: ADME, organism-based; design: time lower 0.25 hrs, dose 5 mg/kg, time upper 24 hrs, route po; settings: in vivo; summary of the method: as §7

Cc1cc(Cl)ccc1-c1cccc(COc2ccc(F)c(C(N)=O)c2F)c1
MIC [1]: 0.25 µg/mL (≈ 0.645 µM)
MIC [2]: 0.031 µg/mL (≈ 0.0799 µM)
MIC [3]: 0.008 µg/mL (≈ 0.0206 µM)
MIC [4]: 0.016 µg/mL (≈ 0.0413 µM)
MIC [5]: 0.125 µg/mL (≈ 0.322 µM)
MIC [6]: > 128 µg/mL
Selectivity ratio [7]: 2
MBC [8]: 0.063 µg/mL (≈ 0.162 µM)
Selectivity ratio [9]: 4
Activity [10]: Active
fold change (FC) [11]: 4
remaining at 0.5 h [12]: 19.1%
remaining at 0.25 h [13]: 86.2%
remaining at 0.5 h [14]: 83.4%
remaining at 0.75 h [15]: 10%
remaining at 5 min [16]: 53.1%
half-life [17]: 13.6 min
half-life [18]: 5.09 min
CLint scaled [19]: 1070 mL/min/kg
Tmax [20]: 4.98 min
CL [21]: 94.713 mL/min/kg
Tmax [22]: 30 min
AUC(0-t) [23]: 544 ng·h/mL
